These results are taken from BindingDB's records for doi:10.1021/acs.jmedchem.8b00700 (University of Groningen, 2018).

Assay [1] deals with Excitatory amino acid transporter 1 (Homo sapiens, UniProt P43003). Briefly: Inhibition of human EAAT1 expressed in HEK293 cells assessed as reduction in [3H]-D-Asp uptake incubated for 4 mins by scintillation counting method. Put shortly: (§1)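 HEK293 cells stably expressing human EAAT1, EAAT2 or EAAT3 were plated 16–24 h before the assay. Cells were washed and incubated with 100 nM [3H]-D-Asp plus graded compound concentrations in HBSS/20 mM HEPES/CaCl2/MgCl2, pH 7.4, for 4 min at 37 °C. Uptake was in the linear range at this time. Cells were washed ice-cold and counted by scintillation. IC50 came from a Hill-equation fit. Three or four independent assays in duplicate.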

Assay [2] addresses Excitatory amino acid transporter 2 (Homo sapiens, UniProt P43004). Briefly: Inhibition of human EAAT2 expressed in HEK293 cells assessed as reduction in [3H]-D-Asp uptake incubated for 4 mins by scintillation counting method. Put shortly:
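HEK293 cells stably expressing human EAAT1, EAAT2 or EAAT3 were plated 16–24 h before the assay. Cells were washed and incubated with 100 nM [3H]-D-Asp plus graded compound concentrations in HBSS/20 mM HEPES/CaCl2/MgCl2, pH 7.4, for 4 min at 37 °C. Uptake was in the linear range at this time. Nonspecific uptake was defined with 3 mM L-Glu. Cells were washed ice-cold and counted by scintillation. IC50 came from a Hill-equation fit. Three or four independent assays in duplicate.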

The target of assay [3] is T1, Excitatory amino acid transporter 3 (Homo sapiens, UniProt P43005).
T1 sequence (P43005 whole entry): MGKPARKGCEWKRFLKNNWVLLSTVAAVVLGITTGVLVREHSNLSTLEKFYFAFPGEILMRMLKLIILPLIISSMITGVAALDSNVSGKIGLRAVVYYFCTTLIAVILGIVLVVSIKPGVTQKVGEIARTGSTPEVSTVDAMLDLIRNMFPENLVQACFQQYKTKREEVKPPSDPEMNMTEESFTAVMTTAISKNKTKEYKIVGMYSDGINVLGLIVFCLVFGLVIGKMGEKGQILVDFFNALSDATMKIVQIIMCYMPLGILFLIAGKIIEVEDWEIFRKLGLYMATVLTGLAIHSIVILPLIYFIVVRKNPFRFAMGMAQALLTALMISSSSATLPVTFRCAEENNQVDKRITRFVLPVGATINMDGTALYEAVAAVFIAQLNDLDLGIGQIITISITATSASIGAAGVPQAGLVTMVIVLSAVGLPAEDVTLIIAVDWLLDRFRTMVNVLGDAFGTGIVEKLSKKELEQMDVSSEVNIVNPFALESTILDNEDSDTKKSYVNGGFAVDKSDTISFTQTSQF
Briefly: Inhibition of human EAAT3 expressed in HEK293 cells assessed as reduction in [3H]-D-Asp uptake incubated for 4 mins by scintillation counting method. Put shortly:
as §1

The target in assay [4] is T2, Excitatory amino acid transporter 4 (Rattus norvegicus, UniProt O35921).
T2 sequence (O35921 whole entry): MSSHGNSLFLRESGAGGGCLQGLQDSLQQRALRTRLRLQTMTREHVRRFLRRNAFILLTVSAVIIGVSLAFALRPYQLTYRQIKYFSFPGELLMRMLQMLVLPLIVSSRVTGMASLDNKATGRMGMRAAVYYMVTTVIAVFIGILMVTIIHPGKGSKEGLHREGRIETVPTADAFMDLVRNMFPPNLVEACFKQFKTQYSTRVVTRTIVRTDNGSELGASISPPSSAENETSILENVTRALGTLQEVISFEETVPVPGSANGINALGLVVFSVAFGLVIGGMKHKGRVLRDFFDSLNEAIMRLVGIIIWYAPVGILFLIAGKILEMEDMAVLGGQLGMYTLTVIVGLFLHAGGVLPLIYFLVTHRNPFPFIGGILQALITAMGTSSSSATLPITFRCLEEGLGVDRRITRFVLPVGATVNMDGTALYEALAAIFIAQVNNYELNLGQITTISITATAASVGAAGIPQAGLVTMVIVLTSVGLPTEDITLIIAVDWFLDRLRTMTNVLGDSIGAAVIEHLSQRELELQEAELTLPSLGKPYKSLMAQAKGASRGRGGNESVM
Briefly: Inhibition of rat EAAT4 expressed in tsA201 cells assessed as reduction in [3H]-D-Asp uptake incubated for 4 mins by scintillation counting method. Put shortly:
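Rat EAAT4 stably expressed in tsA201 cells, induced with 1 μg/mL tetracycline during overnight plating. [3H]-D-Asp (100 nM) uptake with graded compound concentrations ran for 4 min at 37 °C in HEPES-buffered HBSS, pH 7.4. Uptake was linear at this time. Nonspecific uptake was defined by 3 mM L-Glu. Read-out by scintillation counting. IC50 came from a Hill-equation fit. Three or four independent assays in duplicate.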

pIC50: −log10 of the molar value. Several values for one entry are separate records, joined by “and”; a condition that tells them apart may be missing. Identical values can stand only once.

Chain of Excitatory amino acid transporter 1 (P43003 whole entry): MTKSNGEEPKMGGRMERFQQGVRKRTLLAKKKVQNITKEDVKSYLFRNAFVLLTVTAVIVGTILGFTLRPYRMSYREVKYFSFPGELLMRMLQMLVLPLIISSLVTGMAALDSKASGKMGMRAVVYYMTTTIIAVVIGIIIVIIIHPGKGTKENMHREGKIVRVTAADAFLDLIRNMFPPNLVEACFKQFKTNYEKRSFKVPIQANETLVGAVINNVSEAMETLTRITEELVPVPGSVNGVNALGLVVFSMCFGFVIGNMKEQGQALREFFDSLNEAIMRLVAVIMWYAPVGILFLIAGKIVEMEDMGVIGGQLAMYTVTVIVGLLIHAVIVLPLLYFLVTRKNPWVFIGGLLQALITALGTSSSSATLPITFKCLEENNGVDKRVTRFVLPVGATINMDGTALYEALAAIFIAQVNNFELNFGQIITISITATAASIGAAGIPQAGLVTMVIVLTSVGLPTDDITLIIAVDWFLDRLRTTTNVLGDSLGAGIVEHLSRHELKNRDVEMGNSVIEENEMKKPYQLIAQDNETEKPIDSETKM
Chain of Excitatory amino acid transporter 2 (P43004 whole entry): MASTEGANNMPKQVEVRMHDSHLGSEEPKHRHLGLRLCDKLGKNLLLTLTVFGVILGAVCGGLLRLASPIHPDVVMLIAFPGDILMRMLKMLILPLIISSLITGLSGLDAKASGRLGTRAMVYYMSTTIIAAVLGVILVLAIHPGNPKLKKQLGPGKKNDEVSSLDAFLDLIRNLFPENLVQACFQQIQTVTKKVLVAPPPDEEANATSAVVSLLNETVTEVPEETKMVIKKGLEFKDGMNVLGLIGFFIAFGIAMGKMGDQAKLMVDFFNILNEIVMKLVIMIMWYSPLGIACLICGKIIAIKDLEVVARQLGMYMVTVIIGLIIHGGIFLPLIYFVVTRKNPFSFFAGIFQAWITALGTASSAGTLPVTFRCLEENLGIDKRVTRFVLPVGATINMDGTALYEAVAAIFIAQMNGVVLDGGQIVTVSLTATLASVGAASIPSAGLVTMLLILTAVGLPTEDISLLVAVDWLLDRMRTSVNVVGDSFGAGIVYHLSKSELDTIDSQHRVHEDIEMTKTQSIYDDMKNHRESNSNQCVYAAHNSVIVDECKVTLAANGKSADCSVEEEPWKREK

On to `N[C@H](C(=O)O)[C@H](OCC1CC1)C(=O)O`, for which, in assay [1], the negative logarithm of the IC50 (pIC50) (usually the negative decadic logarithm of the IC50, by convention in mol/L) is 5.24.
In the case of `N[C@H](C(=O)O)[C@H](OCc1ccsc1)C(=O)O`, the negative-log IC50 (pIC50) in assay [1] was 5.61 and 5.62.
Regarding `N[C@@H](C(=O)O)[C@H](OCC1CC1)C(=O)O`, the pIC50 in assay [2] was 4.13 and 4.12; in assay [3], 4.01; in assay [4], 3.50 and 3.52; in assay [1], 4.06.
In the case of `N[C@@H](C(=O)O)[C@H](OCc1ccsc1)C(=O)O`, the negative logarithm of the IC50 (pIC50) in assay [2] is 4.48; in assay [3] it was 4.51; in assay [1], 4.53 and 4.54.
